Measured values taken from ChEMBL document CHEMBL1155233, “Structure mechanism insights and the role of nitric oxide donation guide the development of oxadiazole-2-oxides as therapeutic agents against schistosomiasis” (J Med Chem, 2009).
Active and inactive are the calls of the source. No cut-off for these calls is given here.

Tests used:
[1] = system: Schistosoma mansoni; test: Antischistosomal activity against Schistosoma mansoni assessed as parasite killing after 2 hrs; format: functional, organism-based
Summary of the method: (§1)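 Cultured ex vivo worms were exposed to 10 μM compound. Worm effects were scored by visual examination at time points over a 72 h time-course.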

[2] = system: Schistosoma mansoni; test: Antischistosomal activity against Schistosoma mansoni assessed as induction of parasite mortality after 72 hrs; format: functional; parameters: concentration or dose not given beside the values; summary of the method: as §1
[3] = system: Schistosoma mansoni; test: Antischistosomal activity against Schistosoma mansoni assessed as parasite killing after 4 hrs; format: functional; summary of the method: as §1
[4] = system: Schistosoma mansoni; test: Antischistosomal activity against Schistosoma mansoni assessed as induction of parasite mortality after 24 hrs; format: functional; parameters: concentration or dose not given beside the values; summary of the method: as §1
[5] = system: Schistosoma mansoni; test: Antischistosomal activity against Schistosoma mansoni assessed as induction of parasite mortality after 16 hrs; format: functional; parameters: concentration or dose not given beside the values; summary of the method: as §1
[6] = system: Schistosoma mansoni; test: Antischistosomal activity against Schistosoma mansoni assessed as induction of parasite mortality after 48 hrs; format: functional; parameters: concentration or dose not given beside the values; summary of the method: as §1
[7] = Induction of nitric oxide release at 10 uM in presence of Schistosoma mansoni recombinant TGR; format: functional
[8] = system: Schistosoma mansoni; test: Antischistosomal activity against Schistosoma mansoni assessed as induction of parasite mortality after 8 hrs; format: functional; parameters: concentration or dose not given beside the values; summary of the method: as §1
[9] = Induction of nitric oxide release at 10 uM in presence of Schistosoma mansoni recombinant TGR and NADPH; format: functional
[10] = system: Schistosoma mansoni; test: Antischistosomal activity against Schistosoma mansoni assessed as induction of parasite sluggish movement after 16 hrs; format: functional, organism-based; summary of the method: as §1
[11] = target: T1, Glutathione reductase, mitochondrial (Homo sapiens, UniProt P00390); test: Inhibition of human recombinant GR after 15 mins in presence of NADPH
T1 sequence (P00390 whole entry): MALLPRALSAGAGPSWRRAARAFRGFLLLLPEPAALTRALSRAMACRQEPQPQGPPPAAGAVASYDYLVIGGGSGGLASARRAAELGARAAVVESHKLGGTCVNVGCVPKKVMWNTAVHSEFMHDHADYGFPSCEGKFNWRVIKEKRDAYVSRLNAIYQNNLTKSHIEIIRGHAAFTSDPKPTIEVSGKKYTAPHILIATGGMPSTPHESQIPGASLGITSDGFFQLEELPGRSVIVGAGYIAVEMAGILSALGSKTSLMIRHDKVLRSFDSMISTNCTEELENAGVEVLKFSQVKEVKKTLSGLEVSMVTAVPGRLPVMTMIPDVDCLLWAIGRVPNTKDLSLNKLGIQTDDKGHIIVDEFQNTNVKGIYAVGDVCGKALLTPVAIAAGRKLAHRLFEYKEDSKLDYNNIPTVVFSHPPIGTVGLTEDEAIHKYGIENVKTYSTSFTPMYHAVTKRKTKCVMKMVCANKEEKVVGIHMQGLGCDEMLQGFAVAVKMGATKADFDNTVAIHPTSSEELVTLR

[12] = target: T2, Thioredoxin reductase 1, cytoplasmic (Rattus norvegicus, UniProt O89049); test: Inhibition of rat recombinant TrxR1 after 10 mins
T2 sequence (O89049 whole entry): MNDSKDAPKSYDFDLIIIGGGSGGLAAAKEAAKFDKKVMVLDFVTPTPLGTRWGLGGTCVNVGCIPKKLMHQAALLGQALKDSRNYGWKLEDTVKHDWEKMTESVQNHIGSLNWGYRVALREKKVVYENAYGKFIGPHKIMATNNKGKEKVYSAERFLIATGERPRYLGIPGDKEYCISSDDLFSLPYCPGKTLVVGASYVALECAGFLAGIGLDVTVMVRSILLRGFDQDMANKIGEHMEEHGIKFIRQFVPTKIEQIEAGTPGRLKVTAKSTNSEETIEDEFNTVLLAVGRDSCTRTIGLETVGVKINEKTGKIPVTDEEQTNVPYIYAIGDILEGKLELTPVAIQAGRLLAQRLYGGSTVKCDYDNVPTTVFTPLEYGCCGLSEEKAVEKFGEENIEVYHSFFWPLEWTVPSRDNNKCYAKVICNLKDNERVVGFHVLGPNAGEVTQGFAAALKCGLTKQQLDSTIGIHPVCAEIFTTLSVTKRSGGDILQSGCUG

[13] = Induction of nitric oxide release at 10 uM in presence of cysteine; format: physicochemical
[14] = target: T3, Thioredoxin glutathione reductase (Schistosoma mansoni, UniProt Q962Y6); test: Inhibition of Schistosoma mansoni TGR
T3 sequence (Q962Y6 whole entry): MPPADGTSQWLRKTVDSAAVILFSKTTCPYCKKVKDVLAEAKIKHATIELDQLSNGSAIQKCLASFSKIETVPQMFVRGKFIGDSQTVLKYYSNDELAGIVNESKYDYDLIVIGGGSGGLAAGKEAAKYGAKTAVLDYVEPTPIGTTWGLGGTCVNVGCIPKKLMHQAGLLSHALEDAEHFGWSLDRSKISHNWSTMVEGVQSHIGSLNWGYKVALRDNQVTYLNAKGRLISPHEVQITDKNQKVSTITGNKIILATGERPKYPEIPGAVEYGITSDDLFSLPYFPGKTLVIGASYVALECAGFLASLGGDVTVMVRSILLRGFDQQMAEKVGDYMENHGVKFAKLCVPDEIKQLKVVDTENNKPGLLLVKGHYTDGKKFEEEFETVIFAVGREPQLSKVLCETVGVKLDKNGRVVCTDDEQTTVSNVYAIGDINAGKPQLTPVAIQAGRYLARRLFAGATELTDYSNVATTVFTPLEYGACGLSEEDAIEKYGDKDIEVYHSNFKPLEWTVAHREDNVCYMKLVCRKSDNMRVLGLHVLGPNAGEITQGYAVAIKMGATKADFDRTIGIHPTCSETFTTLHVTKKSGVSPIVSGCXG

[15] = Reactivity with cysteine at 0.1 mM in 0.1M phosphate buffer assessed as amount of compound unreacted by HPLC
[16] = Metabolic stability in human liver microsomes assessed as compound remaining over 60 mins in absence of NADPH; format: ADME, Microsome; settings: read-out: Stability

Row | Compound | Activity [1] | Activity [2] | Activity [3] | Activity [4] | Activity [5] | Activity [6] | Activity [7] [%] | Activity [8] | Activity [9] [%] | Activity [10] | IC50 [11] [µM] | IC50 [12] [µM] | Activity [13] [%] | IC50 [14] [nM] | Activity [15] | remaining at 1 h [16] [%]
1 | N#Cc1c(-c2cccc(O)c2)no[n+]1[O-] | inactive | inactive | inactive | inactive | inactive | inactive |  |  |  |  |  |  |  |  |  | 
2 | N#Cc1c(-c2ccc(Cl)cc2)no[n+]1[O-] | inactive | 100% | inactive | 42% |  | 60% | 2 | inactive | 16 | Active | > 50 | > 400 | 61 |  |  | 
3 | [O-][n+]1onc(-c2ccccc2)c1CO |  |  |  |  |  |  |  |  |  |  | > 50 | > 400 |  |  |  | 
4 | COc1ccc(-c2no[n+]([O-])c2C#N)cc1 | inactive | 100% | inactive | 29% | 10% | 60% | 2 | inactive | 10 |  | > 50 | > 400 | 55 |  |  | 
5 | NC(=O)c1c(-c2ccccc2)no[n+]1[O-] | inactive | 100% | inactive | 60% | 27% | 100% |  | 12% |  |  | > 50 | > 400 |  | 17800 |  | 
6 | N#Cc1c(-c2ccc(F)cc2)no[n+]1[O-] | inactive | 100% | inactive | 72% | 15% | 100% | < 1 | 5% | 13 |  | > 50 | 300 | 50 |  |  | 
7 | N#Cc1c(-c2cccc(C(F)(F)F)c2)no[n+]1[O-] | inactive | 100% | inactive | 54% | 25% | 100% | 2 | 7% | 20 |  | > 50 | 250 | 78 |  |  | 
8 | N#Cc1c(C(=O)c2cccs2)no[n+]1[O-] | inactive | inactive | inactive | inactive | inactive | inactive |  | inactive |  |  |  |  |  | 63 | Active | 
9 | N#Cc1c(-c2csc(-c3no[n+]([O-])c3C#N)c2)no[n+]1[O-] | inactive |  |  |  |  |  |  |  |  |  |  |  |  |  |  | 52
10 | N#Cc1c(-c2ccco2)no[n+]1[O-] | inactive | 100% | inactive | 70% | 40% | 100% | 2 | 10% | 16 |  | > 50 | 350 | 60 | 2800 |  | 
11 | N#Cc1c(-c2cccc([N+](=O)[O-])c2)no[n+]1[O-] | inactive | 21% | inactive | 10% |  | 15% | 2 | inactive | 16 | Active | > 50 | 150 | 72 |  |  | 
12 | N#Cc1c(-c2ccc(C(F)(F)F)cc2)no[n+]1[O-] | inactive | 100% | inactive | 64% | 20% | 80% | 2 | 12% | 22 |  | 45.3 | < 12.5 | 80 |  |  | 
13 | Cc1ccc(-c2no[n+]([O-])c2C#N)cc1 | inactive | 70% | inactive | 50% | 15% | 55% | 1 | inactive | 15 |  | > 50 | > 400 | 58 |  |  | 
14 | COc1cc(-c2no[n+]([O-])c2C#N)cc(OC)c1OC | inactive | 75% | inactive | 40% |  | 70% | < 1 | 7% | 8 | Active | > 50 | 150 | 20 |  |  | 
15 | N#Cc1no[n+]([O-])c1-c1ccccc1 |  |  |  |  |  |  | < 1 |  | 5 |  |  |  | 10 |  | Active | 
16 | COc1cccc(-c2no[n+]([O-])c2C#N)c1 | inactive | 20% | inactive | 7% | inactive | 12% | 2 | inactive | 9 |  | > 50 | > 400 | 52 |  |  | 
17 | N#Cc1nonc1-c1ccccc1 |  |  |  |  |  |  | < 1 |  | 3 |  |  |  | 7 |  |  | 
18 | N#Cc1c(-c2cccc(Br)c2)no[n+]1[O-] | inactive | 100% | inactive | 100% | 39% | 100% | 2 | 20% | 19 |  | > 50 | 150 | 70 |  |  | 
19 | O=C(c1cccs1)c1no[n+]([O-])c1C(=O)c1cccs1 | inactive | inactive | inactive | inactive | inactive | inactive |  | inactive |  |  |  |  |  | 40 | Active | 
20 | COc1ccccc1-c1no[n+]([O-])c1C#N | inactive | 60% | inactive | 40% | 11% | 50% |  |  |  |  |  |  |  |  |  | 
21 | O=C(O)c1c(-c2ccccc2)no[n+]1[O-] | inactive | inactive | inactive | inactive | inactive | inactive | 2 | inactive | 7 |  | > 50 | > 400 | 10 | 630 |  | 
